Assay outcomes: PubChem, several laboratories
Shown are actives, neighbours in structure and some others; about 2.3% of the full set was active somewhere.
PAFAH1B3 FP inh – PAFAH1B3 (human) inhibition; Q15102; recombinant PAFAH1B3, FP-rhodamine probe, fluorescence polarization; inhibition, % at 3.39 µM; hit rate 0.28% among 340,000; AID 492972;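 active = inhibition above the screen-wide average of all tested compounds plus 3 SD, cut at about 25% in these data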
Apaf-1 inh – blocks human Apaf-1 apoptosome activity | O14727 | reconstituted apoptosome caspase-3 activity, DEVD-Rh110 fluorescence | inhibition, % at 20 µM | hit rate 0.71% among 330,000 | AID 489030; active = inhibition of at least 40% at 20 µM
Target sequence (O14727 whole entry, looked up): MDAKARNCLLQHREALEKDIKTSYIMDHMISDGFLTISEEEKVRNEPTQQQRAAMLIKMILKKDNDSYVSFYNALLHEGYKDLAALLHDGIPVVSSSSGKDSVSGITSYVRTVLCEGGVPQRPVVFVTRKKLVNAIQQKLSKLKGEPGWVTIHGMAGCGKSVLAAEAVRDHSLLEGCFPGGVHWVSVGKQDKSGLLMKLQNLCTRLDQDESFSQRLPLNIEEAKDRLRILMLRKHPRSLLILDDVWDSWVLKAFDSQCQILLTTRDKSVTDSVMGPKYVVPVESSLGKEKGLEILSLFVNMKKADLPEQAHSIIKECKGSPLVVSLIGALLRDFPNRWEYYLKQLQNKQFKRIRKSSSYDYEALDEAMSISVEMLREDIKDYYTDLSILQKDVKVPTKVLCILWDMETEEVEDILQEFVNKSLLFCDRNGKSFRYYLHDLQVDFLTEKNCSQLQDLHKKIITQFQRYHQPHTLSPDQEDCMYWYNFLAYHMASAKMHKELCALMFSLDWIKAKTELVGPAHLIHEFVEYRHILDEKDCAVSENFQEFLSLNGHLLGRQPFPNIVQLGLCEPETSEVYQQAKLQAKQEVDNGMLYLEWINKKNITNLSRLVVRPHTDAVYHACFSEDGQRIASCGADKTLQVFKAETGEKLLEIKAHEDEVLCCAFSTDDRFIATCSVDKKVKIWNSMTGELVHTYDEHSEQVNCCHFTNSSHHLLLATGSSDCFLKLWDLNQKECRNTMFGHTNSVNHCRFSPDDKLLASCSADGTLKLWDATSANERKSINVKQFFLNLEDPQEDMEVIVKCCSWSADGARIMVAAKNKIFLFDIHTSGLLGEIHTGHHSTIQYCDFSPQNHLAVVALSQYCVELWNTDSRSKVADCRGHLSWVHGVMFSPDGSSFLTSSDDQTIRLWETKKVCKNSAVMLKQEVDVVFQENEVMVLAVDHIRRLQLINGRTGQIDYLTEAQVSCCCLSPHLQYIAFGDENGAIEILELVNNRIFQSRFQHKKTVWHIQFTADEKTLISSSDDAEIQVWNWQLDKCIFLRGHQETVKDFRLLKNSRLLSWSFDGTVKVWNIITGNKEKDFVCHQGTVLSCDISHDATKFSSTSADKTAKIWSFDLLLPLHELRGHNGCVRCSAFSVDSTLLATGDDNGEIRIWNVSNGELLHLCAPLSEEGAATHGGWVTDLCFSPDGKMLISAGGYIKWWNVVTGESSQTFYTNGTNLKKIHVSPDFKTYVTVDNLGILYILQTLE
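Material: cell-free apoptosome with Apaf-1, procaspase-3 and caspase-9; Buffer or medium: Hepes pH 7.5 with detergent and BSA; Reagent: cytochrome c trigger plus (Z-DEVD)2-Rh110 caspase-3 substrate; Times: compound with Apaf-1, dATP, procaspase-3 30 min, then 50 min reaction, room temperature; Technique: Rh110 fluorescence intensity.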
TDP2 absorb – blocks human TDP2 phosphodiesterase activity; AID 720702; recombinant TDP2, T5PNP hydrolysis, p-nitrophenol absorbance 415 nm; hit rate 0.34% among 370,000; inhibition, % at 12.8 µM;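 active = inhibition above the mean of all tested compounds plus 3 SD, set per campaign, cut at about 25% in these data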
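Assay system: recombinant human TDP2 / Reagent: T5PNP substrate at 5 mM, a TopII-DNA adduct mimic / Measured by: epi absorbance from released p-nitrophenol / Evaluation: % inhibition relative to enzyme-containing and enzyme-free wells / Control set: enzyme-free and DMSO wells / Replicates: each compound tested once, singlicate / Schedule: enzyme reaction with compound for 2 h at 37 °C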
PAFAH2 inh – inhibitors of human PAFAH2; hit rate 0.99% among 340,000; recombinant PAFAH2, FP-rhodamine activity probe, fluorescence polarization; inhibition, % at 3.39 µM; Q99487;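 active = inhibition above the mean over all tested compounds plus 3 SD, cut at about 30% in these data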;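 also: inhibitors block probe labeling of enzyme so polarization drops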
PAFAH1B2 FP inh – blocks human PAF acetylhydrolase 1b catalytic subunit 2 | P68402 | hit rate 1.2% among 340,000 | recombinant PAFAH1B2, FP-rhodamine activity probe, fluorescence polarization | inhibition, % at 3.39 µM;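 active = inhibition above the mean of all tested compounds plus 3 SD, cut at about 24% in these data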
TDP2 inh conf – human TDP2 inhibition, confirmation; shares compounds with TDP2 absorb; recombinant human TDP2, absorbance read-out; inhibition, % at 12.8 µM; hit rate 22% among 1,100; AID 743263; in the data active = inhibition above about 25%
Each line names hits and unclear results; the compound was inactive in the other large screens (follow-up assays come after a bar, where shown).

C/C(=N\NC(=O)c1ccccc1O)c1c(O)n(Cc2ccccc2)c(=O)[nH]c1=O	TDP2 absorb 28, PAFAH1B2 FP inh 28 | TDP2 inh conf inactive
CC1(C)CC(=O)C(C2(O)C(=O)NC(=O)NC2=O)=C(O)C1	TDP2 absorb 53 | TDP2 inh conf 50
O=C1CC(c2cccnc2)=NN1c1ccccc1	TDP2 absorb 46 | TDP2 inh conf inactive
O=C1CC(=O)N(Cc2ccccc2)C(=S)N1	TDP2 absorb 32, PAFAH1B2 FP inh 31 | TDP2 inh conf inactive
CNc1ccc2oc(C[C@H]3O[C@@]4(CC[C@H]3C)O[C@H]([C@H](C)C(=O)c3ccc[nH]3)[C@H](C)C[C@H]4C)nc2c1C(=O)O	TDP2 absorb 29 | TDP2 inh conf inactive
C/C(=N\NC(=O)c1ccncc1)c1c(O)n(Cc2ccccc2)c(=O)[nH]c1=O	none
NNc1n[nH]c(=S)n1N	TDP2 absorb 33 | TDP2 inh conf inactive
O=c1c2ccccc2nc(-c2ccccc2)n1-c1cccnc1	none
O=[N+]([O-])c1ccc(N(CCO)CCO)c2c1no[n+]2[O-]	none (no result: PAFAH1B3 FP inh, Apaf-1 inh, PAFAH2 inh, PAFAH1B2 FP inh)
O=P(OCCCl)(OCCCl)OCCCl	none (no result: PAFAH1B3 FP inh, Apaf-1 inh, PAFAH2 inh, PAFAH1B2 FP inh)
COc1ccc(CN2C(=O)CC(=O)NC2=O)cc1	none
CCC(C)(O)C(=O)OC1C(=O)OC2CC3C(C)=CC(O)C(O)C3(C)C3C4(O)OCC23C1C(C)C4O (stereo not drawn)	none (no result: PAFAH1B3 FP inh, Apaf-1 inh, PAFAH2 inh, PAFAH1B2 FP inh)
O=c1c2ccccc2nc(/C=C/c2ccccc2O)n1-c1ccccc1O	TDP2 absorb 30 | TDP2 inh conf inactive
CN1CCN(c2ccc([N+](=O)[O-])c3no[n+]([O-])c23)CC1	TDP2 absorb 25 (no result: Apaf-1 inh) | TDP2 inh conf 26
